Among the data in ChEMBL document CHEMBL3259533, “A new convenient synthetic method and preliminary pharmacological characterization of triazinediones as prokineticin receptor antagonists” (Eur J Med Chem, 2014) are Activity and EC50 values, retold here.

The source made the active and inactive calls. The calls are words filed in the database; no cut-off is given here.

The subject of assay [1] is Mus musculus. As to the kind of experiment: Analgesic activity in C57Bl/6 mouse assessed as changes in basal thermal sensitivity up to 120 pmol administered as intraplantar route at 48 degC after 15 to 180 mins. It is filed as functional, organism-based. Summed up: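 Male C57Bl/6 mice (25–30 g), trained in paw-immersion test the preceding week. Compound in saline, 20 µl intraplantar, up to 120 pmol. Hind paw dipped in 48 °C water; withdrawal latency measured three times at 15–180 min post-dose versus baseline (mean of last three pre-dose readings). Result as % change from baseline; 5 mice per dose.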

Assay [2] concerns Mus musculus. The assay can be described thus: Analgesic activity in C57Bl/6 mouse assessed as inhibition of Bv8-induced decrease in latencies to paw withdrawal administered as intraplantar route at 48 degC after 15 to 180 mins. The assay is classed as functional, organism-based. Summed up: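 Male C57Bl/6 mice (25–30 g), trained the preceding week. Antagonist in saline, 20 µl intraplantar, 5 min before Bv8 (63 fmol i.pl. in saline). Paw withdrawal latency from 48 °C water measured in triplicate at 15–180 min; %ΔNT = 100×(NTts−NTB)/NTB. Separate group of 5 mice per dose; EC50 with 95% confidence intervals from dose–response curves.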

For the compound `COc1ccc(Cn2c(NCCNC(=N)N)nc(=O)n(Cc3ccc(OC)cc3)c2=O)cc1`, the result in assay [1] was inactive. On to `COc1ccc(Cn2c(=O)nc(NCCNC(=N)N)n(Cc3ccccc3)c2=O)cc1`, for which, in assay [1], the result was inactive. Further, in assay [2], the EC50 is given as 63 pmol. On the same counts, the results for `COc1ccc(Cn2c(NCCNC(=N)N)nc(=O)n(Cc3ccc(F)cc3)c2=O)cc1` are “inactive” and 0.31 pmol. In the same order, the values of `COc1ccc(Cn2c(=O)nc(NCCNC(=N)N)n(Cc3ccc(Br)cc3)c2=O)cc1` are “inactive” and 4.3 pmol.

Turning to `COc1ccc(Cn2c(NCCNC(=N)N)nc(=O)n(Cc3ccc(Cl)cc3)c2=O)cc1`, the result in assay [1] was inactive. Further, in assay [2], the EC50 worked out at 4 pmol. In the case of `COc1ccc(Cn2c(NCCNC(=N)N)nc(=O)n(Cc3ccc(C(F)(F)F)cc3)c2=O)cc1`, the result in assay [1] was inactive. The EC50 in assay [2] came out at 51 pmol. On the same counts, the results for `COc1ccc(Cn2c(=O)nc(NCCNC(=N)N)n(Cc3ccc(C)cc3)c2=O)cc1` are “inactive” and 4.5 pmol. In the same order, the values of `COc1ccc(Cn2c(NCCNC(=N)N)nc(=O)n(Cc3ccc(Br)cc3)c2=O)cc1` are “inactive” and 0.36 pmol. Regarding `COc1ccc(Cn2c(=O)nc(NCCNC(=N)N)n(Cc3ccc(I)cc3)c2=O)cc1`, in assay [1], the outcome was inactive. Besides, the EC50 in assay [2] was 39 pmol. Consider `COc1ccc(Cn2c(=O)nc(NCCNC(=N)N)n(Cc3ccc(Cl)cc3)c2=O)cc1`, for which the outcome in assay [1] was inactive. In assay [2], the EC50 worked out at 4.4 pmol. On the same counts, the results for `COc1ccc(Cn2c(=O)nc(NCCNC(=N)N)n(Cc3ccc(C(F)(F)F)cc3)c2=O)cc1` are “inactive” and 48 pmol. On the same counts, the results for `COc1ccc(Cn2c(NCCNC(=N)N)nc(=O)n(Cc3ccc(C)cc3)c2=O)cc1` are “inactive” and 4.4 pmol. On the same counts, the results for `COc1ccc(Cn2c(=O)nc(NCCNC(=N)N)n(Cc3ccc(F)cc3)c2=O)cc1` are “inactive” and 36 pmol. For the compound `Cc1ccc(Cn2c(NCCNC(=N)N)nc(=O)n(Cc3ccc(C(F)(F)F)cc3)c2=O)cc1`, the result in assay [1] was inactive. Moreover, the EC50 in assay [2] was determined as 0.033 pmol.

With `COc1ccc(Cn2c(NCCNC(=N)N)nc(=O)n(Cc3ccc([N+](=O)[O-])cc3)c2=O)cc1`, in assay [1], the outcome was inactive. Besides, in assay [2], the EC50 worked out at 48 pmol. On the same counts, the results for `Cc1ccc(Cn2c(=O)nc(NCCNC(=N)N)n(Cc3ccc(Cl)c(Cl)c3)c2=O)cc1` are “inactive” and 5.1 pmol. In the same order, the values of `CCc1ccc(Cn2c(=O)nc(NCCNC(=N)N)n(Cc3ccc(OC)cc3)c2=O)cc1` are “inactive” and 5.8 pmol. As to `COc1ccc(Cn2c(=O)nc(NCCNC(=N)N)n(Cc3ccc(Cl)c(Cl)c3)c2=O)cc1`, in assay [1], the result was inactive. Further, the EC50 in assay [2] is reported as 4.5 pmol.

Turning to `COc1ccc(Cn2c(NCCNC(=N)N)nc(=O)n(Cc3ccc4c(c3)OCO4)c2=O)cc1`, the result in assay [1] was inactive. Besides, in assay [2], the EC50 worked out at 39 pmol. On the same counts, the results for `COc1ccc(Cn2c(NCCNC(=N)N)nc(=O)n(Cc3ccc(I)cc3)c2=O)cc1` are “inactive” and 51 pmol.
